Results collected from several papers.
Each line is one published result; the experiments were not run side by side.
Trypanothione synthetase: Trypanothione synthetase (Trypanosoma cruzi, UniProt Q9GT49)
EAPA: Endothiapepsin (EAPA, Cryphonectria parasitica, UniProt P11838)
Tmem97: Sigma intracellular receptor 2 (Tmem97, Rattus norvegicus, UniProt Q5U3Y7)
MMP3: Stromelysin-1 (MMP3, Homo sapiens, UniProt P08254)
BDKRB2: B2 bradykinin receptor (BDKRB2, Homo sapiens, UniProt P30411)
HTR2C: 5-hydroxytryptamine receptor 2C (HTR2C, Homo sapiens, UniProt P28335)
dxs: 1-deoxy-D-xylulose-5-phosphate synthase (dxs, Deinococcus radiodurans, UniProt Q9RUB5)

With `CCN(CC)C(=O)CN1C(=O)Cc2c([nH]c3ccc(Br)cc23)-c2ccc(Cl)cc21` the inhibition was 7.8% (Trypanothione synthetase; enzyme activity, inhibitor, absorbance; 30 µM).
The inhibition of `NNC(COCc1ccccc1)c1nnnn1Cc1ccc2c(c1)OCO2` (stereo not drawn) is reported as 48.3% (EAPA; enzyme activity, inhibitor; 200 µM).
`CNC(=O)c1cc(Oc2ccc(NC(=O)Nc3ccc(Cl)c(C(F)(F)F)c3)cc2)ccn1` has an inhibition of 4% (Serine/threonine-protein kinase SIK1 (SIK1, Homo sapiens, UniProt P57059); enzyme activity, inhibitor; 0.3 µM).
For `CN(C)C(=O)CN1C(=O)Cc2c([nH]c3ccc(Br)cc23)-c2ccc(Cl)cc21`, the inhibition was 14.9% (Trypanothione synthetase; enzyme activity, inhibitor, absorbance; 30 µM).
`CNC(=O)[C@@]12C[C@@H]1[C@@H](n1cnc3c(NC)nc(C#Cc4ccc(Cl)s4)nc31)[C@H](O)[C@@H]2O` has an inhibition of 60 to 70% (Tmem97; ligand displacement, radioligand; 10 µM).
`O=C(O)c1ccccn1` gave an inhibition of greater than 80% (MMP3; enzyme activity, inhibitor; 1 mM, pH 6).
For `Ic1cccc2cnccc12`, the inhibition was 12% (Poly [ADP-ribose] polymerase tankyrase-2 (TNKS2, Homo sapiens, UniProt Q9H2K2); enzyme activity, inhibitor; 10 µM).
With `CC(C)(C)OC(=O)NCCNC(=O)CN1C(=O)Cc2c([nH]c3ccc(Br)cc23)-c2ccc(Cl)cc21` the inhibition was 38.5% (Trypanothione synthetase; enzyme activity, inhibitor, absorbance; 30 µM).
`NNC(CCc1ccccc1)c1nnnn1Cc1ccc2c(c1)OCO2` (stereo not drawn) gave an inhibition of 36.3% (EAPA; enzyme activity, inhibitor; 200 µM).
With `O=C(CN1C(=O)Cc2c([nH]c3ccc(Br)cc23)-c2ccc(Cl)cc21)N1CCN(c2ncccn2)CC1` the inhibition was 40.6% (Trypanothione synthetase; enzyme activity, inhibitor, absorbance; 30 µM).
`CCCC(NN)c1nnnn1Cc1ccccc1` (stereo not drawn) gave an inhibition of 3% (EAPA; enzyme activity, inhibitor; 200 µM).
The inhibition of `O=C(c1ccc(Cl)cc1)N(Cc1ccccc1)C1CCCCC1` is reported as -1.6% (BDKRB2; cell-free assay; 10 µM).
For `CCN(Cc1ccccc1C(F)(F)F)C(=O)C1CCN(S(=O)(=O)c2ccc3[nH]ncc3c2)CC1`, the inhibition was 18% (Substance-P receptor (TACR1, Homo sapiens, UniProt P25103); ligand displacement, radioligand; 10 µM).
`CCOC(=O)CN1C(=O)Cc2c([nH]c3ccc(Br)cc23)-c2ccc(Cl)cc21` gave an inhibition of 19.1% (Trypanothione synthetase; enzyme activity, inhibitor, absorbance; 30 µM).
With `CCCNc1nc2ccccc2n1Cc1ccc(Cl)cc1` the inhibition was 80% (HTR2C; ligand displacement, radioligand; 10 µM).
`O=C(Nc1ccc(S(=O)(=O)N2CCC(Cl)CC2)cc1)c1ccc([N+](=O)[O-])o1` gave an inhibition of 4% (BDKRB2; ligand displacement, radioligand; 10 µM).
`NNC(COCc1ccccc1)c1nnnn1CC(=O)NCc1cccs1` (stereo not drawn) has an inhibition of 51.9% (EAPA; enzyme activity, inhibitor; 200 µM).
`CN(C)C1CCN(CC#Cc2nn(C3CCCC3)c3nc(NCc4ccccc4)ncc23)C1` (stereo not drawn) has an inhibition of -4% (Rho-associated protein kinase 1 (ROCK1, Homo sapiens, UniProt Q13464); enzyme activity, inhibitor, FRET; 10 µM).
For `C#CCOCCOCCOc1ccc2c3c1C1CCCC1N3CCNC2` (racemic), the inhibition was 100% (HTR2C; ligand displacement, radioligand; 10 µM).
For `NNC(CCc1ccccc1)c1nnnn1Cc1ccc2c(c1)OCCO2` (stereo not drawn), the inhibition was 42.5% (EAPA; enzyme activity, inhibitor; 200 µM).
For `Oc1ccc(-c2nnc(CCCOc3ccc(Cl)cc3Cl)o2)c(F)c1`, the inhibition was 49.2% (dxs; enzyme activity, inhibitor; 120 µM).
With `O=C(c1ccc(F)cc1)N(Cc1ccccc1)C1CCCCC1` the inhibition was -3% (BDKRB2; cell-free assay; 10 µM).
`O=C1N=C(N2CCCCN2)S/C1=C\c1ccc(F)cc1O` has an inhibition of less than 10% (Melatonin receptor type 1A (MTNR1A, Homo sapiens, UniProt P48039); ligand displacement, radioligand; 10 µM).
With `CS(=O)(=O)O.c1cc2c(cc1C1CCCCC1)c1c3n2CCNC3CCC1` (stereo not drawn) the inhibition was 28.9% (Trypanothione synthetase; enzyme activity, inhibitor, absorbance; 25 µM).
`N#Cc1cc(Cn2c(N3CCCC3)nc3ccccc32)ccc1F` has an inhibition of 14.4% (HTR2C; ligand displacement, radioligand; 10 µM).
For `Oc1cccc(Nc2nc(-c3ccc(F)cc3F)cs2)c1`, the inhibition was -68.7% (BDKRB2; cell-free assay; 10 µM).
`CC1CNc2c(cccc2S(=O)(=O)N[C@@H](CCCNC(=N)N)C(=O)N2CC[C@@H](C)C[C@@H]2C(=O)O)C1` (stereo partly drawn) has an inhibition of 94% (Prothrombin (F2, Bos taurus, UniProt P00735); enzyme activity, inhibitor, fluorescence; 0.1 µg/mL).
`COc1cc(NC(C)=O)c(Cl)cc1C(=O)Nc1nccs1` gave an inhibition of -21.3% (BDKRB2; cell-free assay; 10 µM).
For `O=C(CN1C(=O)Cc2c([nH]c3ccc(Br)cc23)-c2ccc(Cl)cc21)NCCN1CCNCC1`, the inhibition was 7.9% (Trypanothione synthetase; enzyme activity, inhibitor, absorbance; 30 µM).
For `CCCCCC(NN)c1nnnn1Cc1ccc2c(c1)OCO2` (stereo not drawn), the inhibition was 32.8% (EAPA; enzyme activity, inhibitor; 200 µM).
`COc1cc2c(cc1OC)CN(C(C)CCc1ccc(O)cc1)CC2` (stereo not drawn) has an inhibition of 94% (Tmem97; ligand displacement, radioligand; 0.1 µM).
`CCN(CC)CCNC(=O)CN1C(=O)Cc2c([nH]c3ccc(Br)cc23)-c2ccc(Cl)cc21` gave an inhibition of 17.1% (Trypanothione synthetase; enzyme activity, inhibitor, absorbance; 30 µM).
`O=C(O)c1ccc(C(=O)O)nc1` has an inhibition of greater than 80% (MMP3; enzyme activity, inhibitor; 1 mM, pH 6).
`FC(F)(F)c1ccc(-c2nnc(-c3cc4c(s3)CCCC4)o2)cn1` gave an inhibition of 0% (dxs; enzyme activity, inhibitor; 120 µM).
The inhibition of `O=C(CN1C(=O)Cc2c([nH]c3ccc(Br)cc23)-c2ccc(Cl)cc21)NCCN1CCOCC1` is reported as 11.3% (Trypanothione synthetase; enzyme activity, inhibitor, absorbance; 30 µM).
`CN(Cc1ccc(NC(=O)C2=Cc3cc(-c4ccc(OCCCCCF)cc4)ccc3CCC2)cc1)C1CCOCC1` has an inhibition of 7% (Tmem97; ligand displacement, radioligand; 10 µM).
